Consider 14 compounds from PubChem BioAssay.

Active and inactive are the calls of the source.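 The calls were made as follows, unless noted: active = inhibition at or above 50% at 10 µM; inactive = inhibition below 50%.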

The nature of assay [1]: inhibitors of TNFa-induced NFkB p65 translocation, primary screen, imaging, HUVEC, MLSMR starter and 10KST1 sets (AID 438;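 active = inhibition above 20% together with a positive visual image hit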;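 also: compound added about 3h40 before a 20 min TNFalpha stimulation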;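 as to inhibition: signal is the nuclear over cytoplasmic p65 intensity ratio per well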). The note with it: HUVEC TNFa-induced p65 nuclear translocation; cell count: measured here: nuclei count (cytotoxicity indicator), at 2.08 µM; inhibition: at 2 µM, stronger effect = higher value, 0% TNFa-plus-vehicle, 100% no-TNFa wells.
Assay [2] in a line: reduction of polyQ htt aggregates in cells – imaging, exon1htt(103Q)mCFP cells, high-content imaging, primary screen (AID 483;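 active = visual image review flags a hit and inhibition of aggregation exceeds 20%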;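 also: compound exposure lasted 3 days before fixation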;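 as to nuclei count: percent of the per-plate median nuclei count of sample wells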). Conditions: exon1htt(103Q)mCFP cell line, aggregate imaging, at 2 µM; inhibition of aggregation: stronger effect = higher value; nuclei count: measured here: cell count, toxicity.
Assay [3] in a line: endothelial E-selectin expression blockers – imaging, HUVEC, immunofluorescence, MLSMR starter and 10KST1 sets, primary screen (AID 487;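 active = visually confirmed hit in the image check and inhibition above 20%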;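 as to inhibition: signal is fraction of cell area covered by stained E-selectin grains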;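 as to nuclei count: 100% = median nuclei count of all wells on the same plate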). The note with it: HUVEC TNFalpha-induced E-selectin immunofluorescence imaging, at 2 µM; inhibition: stronger effect = higher value; nuclei count: measured here: cell number, toxicity.
Assay [4] concerns the target Voltage-gated potassium channel subunit beta-2 (Rattus norvegicus) (UniProt P62483). Kind of assay: inhibitors of rat Kvbeta2 reductase activity – biochemical, NADPH fluorescence, primary screen (AID 622;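 active = fluorescence slope higher than the sample average by over 3 SD, cut at about -0.22 in these data, passing the limit was not always enough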;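 also: slope of raw intensity against log time taken from 70 to 1610 s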). The note with it: recombinant KvBeta, 4-cyanobenzaldehyde reduction, at 10 µM, stronger effect = higher value.
Assay [5] has the same target. Kind of assay: enhancers of rat Kvbeta2 NADPH turnover – biochemical, NADPH fluorescence, primary screen (AID 623;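 active = NADPH fluorescence slope more negative than the mean of all samples by about 3 SD, 99.7% confidence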;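 also: fluorescence intensity change per second fitted from 20 to 320 s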). The note with it: Recombinant KvBeta, NADPH fluorescence decrease slope, 10 min; at 10 µM; stronger effect = lower value.
In assay [6] the target is Muscarinic acetylcholine receptor M4 (Homo sapiens) (UniProt P08173). Kind of assay: M4-linked GIRK flux change, two-sided – cell-based, HEK293 M4/GIRK, thallium flux, BTC-AM, M4 allosteric agonist project, primary screen (AID 625;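 active = fluorescence slope after compound addition differing from the mean of all tested samples at 99.7% confidence, mostly higher but some lower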;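 also: thallium influx through GIRK channels coupled to M4 in HEK293 cells with BTC-AM dye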). The note with it: at 10 µM, actives lie on both sides. The gist of the method:
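System: HEK293 cells with M4 receptor and GIRK channels | Incubation: Cells overnight at 37 °C, BTC-AM loading 1 h, reads 2 min total | Technique: Kinetic BTC-AM fluorescence sampled at 1 Hz, 10 s pre-addition baseline | Measure: Post-addition slope, 15–24 s, of baseline-normalized fluorescence | Control set: Carbachol positive, DMSO negative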

Assay [7] in a line: blockers of RIG-like receptor reporter activation – cell-based, Sendai virus stimulus, luciferase, 10K MLSCN set, TLR/RLR signaling modifier project, primary screen (AID 602276).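 Also: firefly luciferase from ISG56 promoter only with Renilla not read in this screen; 0% = Sendai virus plus DMSO and 100% = medium plus DMSO without virus.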 The note with it: HEK293 RL24 IRF3 luciferase reporter, at 10 µM, stronger effect = higher value. On the technique in general: Reporter assays use an easily measured gene product as a stand-in for the process of interest.

Assay [8] can be described thus: TLR3 IRF3 reporter activation blockers – cell-based, poly I:C stimulus, luciferase, 10K MLSCN set, primary screen (AID 602277;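 active = inhibition of the reporter signal at or above 50%; inactive = inhibition below 50%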). Conditions: HEK293-TLR3 RL24 IRF3 luciferase reporter, at 10 µM, stronger effect = higher value.

Chain of Voltage-gated potassium channel subunit beta-2 (Rattus norvegicus) (P62483 whole entry, looked up): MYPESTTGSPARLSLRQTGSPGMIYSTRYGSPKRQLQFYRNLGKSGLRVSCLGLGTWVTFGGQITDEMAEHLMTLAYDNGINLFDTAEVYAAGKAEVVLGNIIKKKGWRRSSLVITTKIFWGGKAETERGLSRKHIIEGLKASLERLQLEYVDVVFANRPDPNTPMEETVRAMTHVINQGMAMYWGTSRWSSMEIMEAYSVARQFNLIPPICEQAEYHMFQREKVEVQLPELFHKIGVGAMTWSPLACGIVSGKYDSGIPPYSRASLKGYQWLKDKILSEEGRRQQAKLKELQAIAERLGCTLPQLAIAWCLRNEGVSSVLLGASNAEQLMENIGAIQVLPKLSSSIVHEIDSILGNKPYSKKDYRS
Chain of Muscarinic acetylcholine receptor M4 (Homo sapiens) (P08173 whole entry, looked up): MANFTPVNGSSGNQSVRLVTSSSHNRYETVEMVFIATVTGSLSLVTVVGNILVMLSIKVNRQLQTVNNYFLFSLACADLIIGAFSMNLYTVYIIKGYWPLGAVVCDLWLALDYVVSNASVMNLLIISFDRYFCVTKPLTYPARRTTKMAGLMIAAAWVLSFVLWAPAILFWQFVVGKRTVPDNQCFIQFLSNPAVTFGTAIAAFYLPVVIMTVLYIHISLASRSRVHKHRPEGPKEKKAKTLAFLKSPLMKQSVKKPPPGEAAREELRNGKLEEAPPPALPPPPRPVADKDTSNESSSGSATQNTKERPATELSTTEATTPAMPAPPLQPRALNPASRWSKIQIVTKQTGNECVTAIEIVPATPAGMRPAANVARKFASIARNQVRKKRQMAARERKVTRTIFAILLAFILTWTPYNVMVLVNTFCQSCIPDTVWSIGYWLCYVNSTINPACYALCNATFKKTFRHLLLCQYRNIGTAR

Take `Cc1cccc(-n2c(N)c(C(=O)N3CCN(C)CC3)sc2=S)c1`: in assay [1], the cell count came out at 786. In addition, the inhibition (in general, the drop in the measured response relative to a control, in per cent) in assay [1] is 0.5% (inactive); in assay [3], -25.5% (inactive); in assay [7], -4.11% (inactive); in assay [8] it was 6.8% (inactive). For the same compound, the inhibition of aggregation in assay [2] was -24.6% (inactive). In addition, the nuclei count came to 96.9% in assay [2] and 114% in assay [3]. The fluorescence slope in assay [4] is -0.56 (inactive); in assay [6], 0.00592 (inactive). Moreover, the NADPH fluorescence slope in assay [5] is -2.7e-06 (inactive).

For `CCOCCn1cnc2sc(C(=O)NCC(=O)OCC)c(C)c2c1=O`, the cell count in assay [1] stood at 425. Also, the inhibition is 7.9% (inactive) in assay [1], -256% (inactive) in assay [3], -2.53% (inactive) in assay [7] and -16% (inactive) in assay [8]. Further, the inhibition of aggregation in assay [2] is -1.3% (inactive). Also, the nuclei count worked out at 107% in assay [2] and 165% in assay [3]. For the same compound, the fluorescence slope in assay [4] was -0.55 (inactive); in assay [6] it was 0.00587 (inactive). Moreover, in assay [5], the NADPH fluorescence slope was -2.6e-05 (inactive).

In the case of `CCn1ncc(C2=NOC(C(=O)N3CCC(C(N)=O)CC3)C2)c1C` (centres undefined), the cell count in assay [1] was determined as 846. Further, the inhibition is -7.8% (inactive) in assay [1], -117% (inactive) in assay [3], -11.4% (inactive) in assay [7] and -7.82% (inactive) in assay [8]. The inhibition of aggregation in assay [2] is -19.8% (inactive). In addition, the nuclei count in assay [2] came out at 105%; in assay [3], 109%. In addition, the values for the fluorescence slope in assay [4] and in assay [6] were -0.47 (inactive) and 0.00576 (inactive), respectively. Further, in assay [5], the NADPH fluorescence slope was 3.7e-05 (inactive).

Take `C=CCn1c(=O)/c(=C/c2ccc(O)cc2)s/c1=C(/C#N)c1nnc2n1CCCCC2`: the cell count in assay [1] is 483. The inhibition in assay [1] was -0.5% (inactive); in assay [3], -5.3% (inactive); in assay [7], 17.7% (inactive); in assay [8], -30% (inactive). Besides, the inhibition of aggregation in assay [2] was 11.1% (inactive). Also, the nuclei count in assay [2] is 112%; in assay [3], 116%. The fluorescence slope in assay [4] was -0.332 (inactive); in assay [6] it was 0.00728 (inactive). In assay [5], the NADPH fluorescence slope was -4.5e-05 (inactive).

In the case of `CCCn1c(N2CCN(CC(=O)NCc3cccs3)CC2)nc2ccccc21`, the cell count in assay [1] came out at 451. Moreover, the inhibition in assay [1] was -6.7% (inactive); in assay [3], -81.5% (inactive); in assay [7] it was 21.5% (inactive); in assay [8], 28.5% (inactive). Besides, the inhibition of aggregation in assay [2] is 5.2% (inactive). Moreover, the values for the nuclei count in assay [2] and in assay [3] were 110% and 228%, respectively. Further, the fluorescence slope in assay [4] is -0.437 (inactive); in assay [6] it was 0.00415 (inactive). The NADPH fluorescence slope in assay [5] was -3.1e-05 (inactive).

For the compound `NS(=O)(=O)c1ccc(NCc2c(F)cccc2Cl)cc1`, the cell count in assay [1] is 300. Also, the inhibition in assay [1] was -3% (inactive); in assay [3], 38.8% (inactive); in assay [7], 8.08% (inactive); in assay [8] it was -2.77% (inactive). Further, the inhibition of aggregation in assay [2] was 36.6% (inactive). The nuclei count was determined as 79.8% in assay [2] and 99.4% in assay [3]. The fluorescence slope in assay [4] is -0.515 (inactive); in assay [6] it was 0.00288 (inactive). Moreover, the NADPH fluorescence slope in assay [5] was -0.000161 (inactive).

Consider `Cc1csc(SCC(=O)NC(=O)NCc2ccccc2)n1`, for which, in assay [1], the cell count was determined as 624. Moreover, the inhibition in assay [1] is -17.1% (inactive); in assay [3], -30.3% (inactive); in assay [7], 15.1% (inactive); in assay [8], 20% (inactive). For the same compound, the inhibition of aggregation in assay [2] was -16.6% (inactive). In addition, the results for the nuclei count in assay [2] and in assay [3] were 114% and 123%, respectively. Further, the fluorescence slope was -0.407 (inactive) in assay [4] and 0.0067 (inactive) in assay [6]. The NADPH fluorescence slope in assay [5] was 9.9e-05 (inactive).

For the compound `O=C(NCCN1CCN(c2ccccc2)CC1)c1ccc(NC(=O)C2CCCO2)cc1` (centres undefined), the cell count in assay [1] amounted to 562. In addition, the inhibition is -21.6% (inactive) in assay [1], -135% (inactive) in assay [3], 3.22% (inactive) in assay [7] and 6.35% (inactive) in assay [8]. In addition, the inhibition of aggregation in assay [2] is -9% (inactive). The nuclei count in assay [2] was 99.2%; in assay [3], 114%. The fluorescence slope was -0.468 (inactive) in assay [4] and 0.00539 (inactive) in assay [6]. Also, the NADPH fluorescence slope in assay [5] was 5.8e-06 (inactive).

With `O=C(CSc1nnc2scc(-c3ccccc3)n12)N1CCN(Cc2ccccc2)CC1`, the cell count in assay [1] worked out at 703. Besides, the inhibition in assay [1] was -24.5% (inactive); in assay [3], 19.1% (inactive); in assay [7], 6.37% (inactive); in assay [8], 7.98% (inactive). Moreover, the inhibition of aggregation in assay [2] is 6.5% (inactive). Besides, the figures for the nuclei count in assay [2] and in assay [3] were 110% and 91.4%, respectively. The fluorescence slope was -0.5 (inactive) in assay [4] and 0.00675 (inactive) in assay [6]. In addition, the NADPH fluorescence slope in assay [5] was 2.7e-06 (inactive).

With `COCCN(CC(=O)NC1CCCCC1)C(=O)CSc1nc2ccccc2o1`, the cell count in assay [1] turned out to be 666. Also, the inhibition in assay [1] was 12.1% (inactive); in assay [3] it was -28.2% (inactive); in assay [7] it was 2.87% (inactive); in assay [8], 18.7% (inactive). Also, the inhibition of aggregation in assay [2] is 3.4% (inactive). Further, the nuclei count in assay [2] was found to be 105%; in assay [3], 120%. Besides, the fluorescence slope is -0.469 (inactive) in assay [4] and 0.00558 (inactive) in assay [6]. The NADPH fluorescence slope in assay [5] is 2.1e-05 (inactive).

As for `Cc1cc(NC(=O)NC(=O)c2cccc(OC(F)(F)C(F)F)c2)n[nH]1`, the cell count in assay [1] worked out at 520. Besides, the inhibition in assay [1] was -14% (inactive); in assay [3] it was -45% (inactive); in assay [7] it was -14.7% (inactive); in assay [8] it was -48.5% (inactive). Besides, in assay [2], the inhibition of aggregation is -5.5% (inactive). Also, the nuclei count in assay [2] is 76.8%; in assay [3] it was 102%. Also, the fluorescence slope in assay [4] was -0.539 (inactive); in assay [6], 0.00729 (inactive). For the same compound, the NADPH fluorescence slope in assay [5] is 0.000153 (inactive).

Regarding `CCc1ccc(NS(=O)(=O)c2cccs2)cc1`, in assay [1], the cell count came out at 421. The inhibition is 4.3% (inactive) in assay [1], -82% (inactive) in assay [3], -6.86% (inactive) in assay [7] and -9.13% (inactive) in assay [8]. Also, the inhibition of aggregation in assay [2] is -18.3% (inactive). Also, the results for the nuclei count in assay [2] and in assay [3] were 105% and 109%, respectively. The figures for the fluorescence slope in assay [4] and in assay [6] were -0.634 (inactive) and 0.00357 (inactive), respectively. In addition, the NADPH fluorescence slope in assay [5] was 3e-06 (inactive).

Consider `COc1ccc2c(C(=O)CN(C)C3CCCCC3)c[nH]c2c1`, for which the cell count in assay [1] amounted to 533. Besides, the inhibition is -0.9% (inactive) in assay [1], -20.8% (inactive) in assay [3], 20.8% (inactive) in assay [7] and 39.7% (inactive) in assay [8]. For the same compound, in assay [2], the inhibition of aggregation was -4.4% (inactive). In addition, the nuclei count in assay [2] amounted to 82.5%; in assay [3] it was 96.7%. In addition, the fluorescence slope was -0.561 (inactive) in assay [4] and 0.0054 (inactive) in assay [6]. The NADPH fluorescence slope in assay [5] was -2.1e-05 (inactive).

Take `CC(C)=CC(=O)Nc1ccc(Br)cc1`: the cell count in assay [1] was 670. Also, the inhibition was -11.9% (inactive) in assay [1], 5.2% (inactive) in assay [3], -88% (inactive) in assay [7] and -158% (inactive) in assay [8]. Besides, the inhibition of aggregation in assay [2] was -6.6% (inactive). Further, the nuclei count in assay [2] worked out at 73.9%; in assay [3], 91.1%. Further, the figures for the fluorescence slope in assay [4] and in assay [6] were -0.582 (inactive) and 0.00668 (inactive), respectively. Moreover, in assay [5], the NADPH fluorescence slope was -1.3e-05 (inactive).
